The text below walks through data of PubChem BioAssay AID1448 (The Scripps Research Institute Molecular Screening Center, 2008).

In all, about 220,000 compounds went through this assay and about 630 (0.29%) were called active. This is one part of a sample in which actives are shown more often than they occur. Unmarked numbers belong to inactive results.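 Rule for the calls: active = activation above its plate's cutoff, the mean activation of the plate's test wells plus 3 SD (cut at about 12% in these data); inactive = the rest.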

Chain of Mucolipin-3 (Homo sapiens) (Q8TDD5 whole entry, looked up): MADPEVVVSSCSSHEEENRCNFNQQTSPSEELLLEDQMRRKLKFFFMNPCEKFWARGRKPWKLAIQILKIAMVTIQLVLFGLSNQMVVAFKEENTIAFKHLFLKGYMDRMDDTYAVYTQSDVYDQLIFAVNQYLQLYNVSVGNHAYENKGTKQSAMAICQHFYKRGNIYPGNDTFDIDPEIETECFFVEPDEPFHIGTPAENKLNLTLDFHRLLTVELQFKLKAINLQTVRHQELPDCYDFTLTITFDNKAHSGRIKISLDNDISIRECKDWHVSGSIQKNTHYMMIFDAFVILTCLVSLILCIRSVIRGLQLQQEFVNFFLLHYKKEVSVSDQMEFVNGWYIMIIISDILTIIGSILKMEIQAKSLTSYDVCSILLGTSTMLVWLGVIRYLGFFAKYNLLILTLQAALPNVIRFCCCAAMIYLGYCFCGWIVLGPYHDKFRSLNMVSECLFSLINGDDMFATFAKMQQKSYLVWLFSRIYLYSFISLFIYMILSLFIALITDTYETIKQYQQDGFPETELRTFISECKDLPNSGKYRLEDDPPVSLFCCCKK

This assay deals with Mucolipin-3 (Homo sapiens) (UniProt Q8TDD5). Nature of the assay: human TRPML3 channel agonists, primary screen, cell-based, HEK293 TRPML3-YFP, Fluo-8 calcium fluorescence, 3 µM (AID 1448).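 Note: 0% = DMSO only wells and 100% = carbachol wells.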 The settings on record: at 3 µM, stronger effect = higher value, 100% = the carbachol control signal. In outline:
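Material: HEK293 cells stably carrying human TRPML3-YFP; compound dosing: single dose, 3 µM final nominal compound, 0.3% DMSO final; incubation: 1-h 37 °C dye load, 5-s basal, 120-s post-compound reads; technique: Fluo-8 intracellular calcium fluorescence, excitation 470-495 nm, emission 515-575 nm; read-out basis: percent activation from peak-to-basal fluorescence ratio, scaled between DMSO and carbachol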
As to `N#C/C(=C/c1ccc(N2CCCCC2)o1)C(=O)NCCc1c[nH]c2ccccc12`, the activation was 15.6% (active).

`COc1ccc(C(=O)NC(=S)NNC(=O)CCc2ccccc2)cc1`: the activation was 2.05%.

For the compound `COc1cc(OC)c(-n2c(C)cc(C=O)c2C)cc1Cl`, the activation is -0.32%.

For the compound `O=C(c1cccc(F)c1)N1CCN(c2ccc([N+](=O)[O-])c3cccnc23)CC1`, the activation is 0.25%.

In the case of `Cc1cccc(C)c1N1CCN(S(=O)(=O)N2CCOCC2)CC1`, the activation was 1.69%.

Turning to `COC(=O)c1ccc(NC(=O)c2ccccc2NS(=O)(=O)c2ccccc2)cc1`, the activation was 11.1%.

In the case of `CC(C)c1c(O)nc(SCCOc2ccc(Cl)cc2)[nH]c1=O`, the activation is 0.56%.

As to `COc1cccc(NC(=O)CN2CCN(c3nc(-c4cccc(OC)c4)cs3)CC2)c1`, the activation is 0.54%.

Consider `Cc1ccc(O)c(NC(=S)NC(=O)COc2ccc(Br)cc2)c1`, for which the activation was 20.5% (active).

As to `CC(=O)OC(C)C[N+](C)(C)C` (stereo not drawn), the activation is 78.4% (active).

Take `COc1cc(OC)cc(C(=O)N[C@H](C(=O)OCC(=O)NC(C)c2ccccc2)C(C)C)c1` (stereo partly drawn): the activation is 17.2% (active).

`COc1cc(/C=N/Nc2nc3ccccc3s2)ccc1O`: the activation is -0.85%.

For `O=C1/C(=C/c2cccs2)SC(=S)N1C1CCS(=O)(=O)C1` (stereo not drawn), the activation was 0.54%.

For `CCOc1ccc(CN2CCN(Cc3ccc(C)o3)CC2CCO)cc1` (stereo not drawn), the activation was 1.1%.

Consider `CC(C)CN(CC(C)C)CC(O)CN(c1ccccc1)S(=O)(=O)c1ccccc1[N+](=O)[O-]` (stereo not drawn), for which the activation is -1.13%.

On to `CN(CC(=O)Nc1cccc(F)c1)CC(=O)Nc1cccc([N+](=O)[O-])c1`, for which the activation was 26.9% (active).

On to `O=C(NCCN1C(=O)S/C(=C\c2cccnc2)C1=O)c1ccc(S(=O)(=O)N2CCCC2)cc1`, for which the activation was -0.11%.

Regarding `O=C(Cc1c(F)cccc1Cl)Nc1ncc([N+](=O)[O-])s1`, the activation was 10.9%.

Regarding `CC(C[N+](C)(C)C)OC(N)=O` (stereo not drawn), the activation was 3.52%.

Turning to `O=C(c1nnc(-c2ccc(Cl)cc2)o1)C1CCCC1`, the activation is 0.06%.

As for `CCC(C(=O)Nc1ccc2c(c1)OCCO2)c1ccccc1` (stereo not drawn), the activation is -0.06%.

Turning to `c1ccc2c(CSCc3nc4ccccc4[nH]3)cccc2c1`, the activation is 0.61%.

Turning to `CC(NC(=O)C(C)(C)C)C(c1cccs1)N1CCN(Cc2ccccc2)CC1` (stereo not drawn), the activation is -0.4%.

`O=S(=O)(Nc1ccccc1N1CCOCC1)c1ccc(Cl)s1`: the activation was 98.9% (active).

Take `CC(NC(=O)COC(=O)c1ccc2c(c1)OCO2)c1ccccc1` (stereo not drawn): the activation is -0.07%.

On to `Nc1scc[n+]1Cc1cccc2cccnc12`, for which the activation was 0.56%.

`COc1ccc(N2C(=O)c3cccc4cccc(c34)C2=O)nn1`: the activation is -0.51%.

Consider `Cc1ccccc1-n1nc(C)c2c1N=C1C(Cl)=CC(Cl)=CN1C2c1ccc(C(=O)O)cc1` (stereo not drawn), for which the activation is 0.62%.

For the compound `O=C(NCCc1c[nH]c2ccccc12)C(=O)NCC1CCCO1` (stereo not drawn), the activation was 0.08%.

Take `COc1ccc(-c2noc(CN(C)S(=O)(=O)c3ccc(C)cc3)n2)cc1`: the activation was 138% (active).

As for `COc1cc(NC(=O)c2cccnc2SC)cc(OC)c1`, the activation is -0.28%.

As to `Cc1nonc1C1CCCN1Cc1nc(-c2ccc(F)cc2F)oc1C` (stereo not drawn), the activation is 0.58%.

With `CCN(CC)C(=O)CC1(c2ccccc2OC)CCOC(C(C)C)C1` (stereo not drawn), the activation was 17.3% (active).

Regarding `CCN1CCN(CCNC(=O)c2ccc(/C=C3/Sc4ccccc4N(Cc4cccc(C)c4)C3=O)cc2)CC1`, the activation is 1.89%.

As for `CC1=C(C)CC2C(=O)N(c3cccc4ccccc34)C(=O)C2C1` (stereo not drawn), the activation is 0.86%.

Regarding `CC(C)CNC(=O)C(=O)Nc1ccc(N(C)C)cc1`, the activation was 1.3%.

For `COc1cc(NC(=O)c2ccccc2NS(=O)(=O)c2ccc(Cl)s2)cc(OC)c1`, the activation was 12.1% (active).

Turning to `O=C(NNC(=S)NCc1ccco1)C(c1ccccc1)c1ccccc1`, the activation was 0.93%.

Regarding `COc1ccc(S(=O)(=O)N2CCCC2)c(C)c1C`, the activation was 13.3% (active).

For `CN(C)c1ccc(/C=C2\NC(=S)N(Cc3ccccc3)C2=O)cc1`, the activation is 19.5% (active).

Consider `COCCNc1nc2nonc2nc1N1CCCC1c1nccs1` (stereo not drawn), for which the activation was 0.19%.

With `CC1=CC(C)(C)N(C(=O)CSc2nnc(-c3ccccc3)o2)c2ccc(C)cc21`, the activation is 23.2% (active).

As for `COc1ccc(CNC(=O)CN(Cc2ccc(Cl)cc2)S(C)(=O)=O)cc1`, the activation was 0.83%.

Consider `O=C(O)CCC(=O)Nc1nc2ccc([N+](=O)[O-])cc2s1`, for which the activation was 0.5%.

On to `O=c1[nH]c2c(c(=O)n1Cc1ccccc1)CCC2`, for which the activation was 0.43%.

With `Cc1nn(C)cc1N1C(=O)c2cccc3c(N)ccc(c23)C1=O`, the activation is 16.9% (active).

For `CCC(C(=O)OCC(=O)Nc1ccc(C(=O)Nc2ccc(OC)cc2)cc1)c1ccccc1` (stereo not drawn), the activation was 1.2%.

For the compound `Cc1[nH]c2c(C(=O)N3CCCC(CCC(=O)NCc4ccccc4F)C3)cccc2c1C` (stereo not drawn), the activation is -0.04%.

Take `CCN(CC)c1ccc(C(=O)c2cnc(/N=C/N(C)C)s2)cc1`: the activation is -0.38%.

On to `Cn1ccc(NC(=O)Nc2ccc(Cl)cc2)n1`, for which the activation was 1.03%.

With `CCC(C)(C)c1ccc(OCC(=O)N(C)C)c(C(C)(C)CC)c1`, the activation was 0.49%.

As for `CN(C)CCNC(CC(=O)Nc1ccc(Cl)c(Cl)c1)C(=O)O` (stereo not drawn), the activation is -0.13%.

On to `CCOc1ccc(Br)cc1S(=O)(=O)Nc1ccc(C(=O)OC(C)C(=O)N(C)c2ccccc2)cc1` (stereo not drawn), for which the activation was 0.82%.

As to `O=C(COC(=O)CC1CC2CCC1C2)NC(=O)NC1CCCC1` (stereo not drawn), the activation was 0%.

As for `Cc1[nH]n(-c2ccccc2)c(=O)c1N=Nc1ccccc1C(=O)N1CCCCC1`, the activation is 0.09%.

On to `CN1CCN(/N=C/c2ccc(-c3ccc([N+](=O)[O-])cc3)o2)CC1`, for which the activation is 4.1%.

Regarding `O=C(NC(CC(=O)N1CCN(c2ccccc2)CC1)c1ccccc1)c1ccccc1Cl` (stereo not drawn), the activation is -0.24%.

On to `COc1ccc(Cl)cc1N(CC(=O)N1CCCCC1)S(C)(=O)=O`, for which the activation was 56.7% (active).

Take `CCOc1cc(/C=C(\C#N)c2nc(-c3cccs3)c(NC(C)=O)s2)ccc1O`: the activation was 9.68%.

In the case of `CCCC(=O)Nc1ccc2c(c1)nc(CCNC(=O)c1ccco1)n2C`, the activation was 0.81%.

`COc1ccc(C(=O)N/N=c2\oc3ccccc3cc2C(N)=O)cc1`: the activation is 0.85%.

`Cc1ccnc(NC(=O)c2ccc(Cl)c([N+](=O)[O-])c2)c1`: the activation is 0.05%.

For the compound `COc1ccc(S(=O)(=O)N2CCOCC2)c(C)c1C`, the activation was 0.66%.

For `Cc1nc(COc2cccc(Cl)c2)sc1C(=O)/C=C/N(C)C`, the activation is -0.16%.

As for `O=S(=O)(N1CCCCC1)N1CCNCC1`, the activation was 0.7%.

For `CCC(C)NC(=O)c1ccc(N2CCC3(CC2)OCCO3)c([N+](=O)[O-])c1` (stereo not drawn), the activation was -0.07%.

For the compound `NS(=O)(=O)c1ccc(NC(=O)COC(=O)c2cc3ccccc3oc2=O)cc1`, the activation was 0.31%.

Turning to `O=S(=O)(c1cccc2nonc12)N1CCN(c2cccc(Cl)c2)CC1`, the activation was 0.52%.

`COc1ccc(-c2noc(CSc3ccc(C)cc3)n2)cc1`: the activation was 0.35%.

In the case of `O=C1NCC(=O)N(Cc2ccccc2)/C1=C/c1ccccc1`, the activation was 1.86%.

Regarding `COc1ccc(N(CCC#N)S(=O)(=O)c2ccc(Cl)cc2)cc1`, the activation was 11.9% (active).

Regarding `Cc1ccc(OCC(=O)Nc2ccccc2Sc2ccc(Cl)cc2)c([N+](=O)[O-])n1`, the activation is 0.1%.

For `O=[N+]([O-])/C=C1\CCCCCN1`, the activation is 0.64%.

Turning to `COc1ccc(Cl)cc1N(CC(=O)N/N=C/c1ccc(OCC(N)=O)cc1)S(C)(=O)=O`, the activation is 0.86%.

For `COCc1cc(=O)[nH]c(SC)n1`, the activation is 0.74%.

For `CCn1c(CSc2nc(C)cc(C)n2)nnc1SCC(N)=O`, the activation was 0.87%.

Turning to `CCN1CCN(c2nc(Nc3cccc(F)c3)nc(N)c2[N+](=O)[O-])CC1`, the activation is 0.34%.

Take `COCCNC(=O)C(OC(=O)c1cccs1)c1ccc(F)cc1` (stereo not drawn): the activation is 0.35%.

Consider `CC(C)Cc1nc(Cl)c(C#N)c2c1CCC2`, for which the activation is -0.84%.

Turning to `CCS(=O)(=O)Nc1ccc(C2=NN(C(C)=O)C(c3cccs3)C2)cc1` (stereo not drawn), the activation is 0.2%.

For `CCN1/C(=C\c2ccc3ccccc3[n+]2CC)Sc2cc(C)ccc21`, the activation was 16.6% (active).

On to `CC(C)CCC(C)NC(=O)c1ccc2nccnc2c1` (stereo not drawn), for which the activation is -0.61%.

Regarding `COc1cc(/C=C(\C#N)c2nc3c(s2)CC(C)CC3)ccc1O` (stereo not drawn), the activation is 12.4% (active).

As to `COC(=O)C1=C(C)N(c2ccc(Br)cc2)C(=O)/C1=C\c1ccco1`, the activation was 0.24%.

`CCC(C(=O)Nc1ccc(C(C)C)cc1)c1ccccc1` (stereo not drawn): the activation was 15.7% (active).

As for `CCOC(=O)CC1C(=O)NCCN1C(=O)COc1ccc(Br)cc1C` (stereo not drawn), the activation is -0.14%.

As for `CCCCC(=O)NNC(=S)NC(=O)C(c1ccccc1)c1ccccc1`, the activation was 74.5% (active).

Regarding `O=C(CC(=O)Nc1ccc(Cl)c(Cl)c1)N/N=C/c1ccc(O)cc1`, the activation was 0.24%.

As for `O=C(CSc1nnc2n1CCCN2)c1ccccc1`, the activation is 0.51%.

Consider `O=C(Nc1ccccc1N1CCOCC1)c1csc2c1CCCC2`, for which the activation was -1.45%.

With `CCN(CC)S(=O)(=O)c1ccc2c3c(cccc13)C(=O)S2`, the activation was 12.9% (active).

For the compound `Cc1ccc(N2C(=O)C3CC3C2=O)cc1` (stereo not drawn), the activation was 0.72%.

Regarding `Cn1cccc1/C=N/NC(=O)c1ccc(OC(F)(F)C(F)F)cc1`, the activation is 0.29%.
